Results on five molecules are retold here after publication PMC10500652 (ACS Omega, 2023).

In data set [1] the test system is Ct-DNA. Conditions: value reported in the literature; cited from earlier work.
The subject of data set [2] is HeLa. As to the kind of experiment: MTT cytotoxicity assay, HeLa. The following applies: for IC50: read-out: IC50 HeLa, MTT, 48 h incubation; for selectivity factor HeLa: ratio of IC50 HEK-293 / HeLa. The class given is cell-based, human. The essentials:
(§1)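 Cells kept in DMEM with 10% FBS, 1% nonessential amino acids and 1% antibiotic-antimycotic at 37 °C, 95% humidity, CO2, and trypsinised at 80% confluence. Seeded 1 × 10^4 cells/well, grown 24 h, then exposed to test compound. MTT read-out at 570 nm, in triplicate. % growth inhibition = 100 − (AD × 100/AB), against vehicle wells.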
In general terms: Tetrazolium dyes change colour on reduction, which living cells bring about.

Data set [3] has as its system MCF-7. As to the kind of experiment: MTT cytotoxicity assay, MCF-7. Conditions: for IC50: read-out: IC50 MCF 7, MTT, 48 h incubation; for selectivity factor MCF-7: ratio of IC50 HEK-293 / MCF-7. The format is cell-based, human. The essentials:
as §1

The test system of data set [4] is U87MG. As to the kind of experiment: MTT cytotoxicity assay, U87MG. The class given is cell-based, human. The following applies: for IC50: read-out: IC50 U87MG, MTT, 48 h incubation; for selectivity factor U87MG: ratio of IC50 HEK-293 / U87MG. The essentials:
as §1

Data set [5] concerns HEK293. Briefly: MTT cytotoxicity assay, HEK293. The following applies: read-out: IC50 HEK293, 48 h incubation, normal cell line. The format is cell-based, human. The essentials:
as §1

Data set [6] concerns MCF-7 cells. Briefly: Apoptosis, Annexin V FITC/PI assay. The format is cell-based, human. The following applies: 15 μM, 24 h.
The test system of data set [7] is MCF-7 cells. Briefly: Cell cycle analysis. The class given is cell-based, human. Conditions: 8 μM, 24 h. An outline of the steps:
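MCF-7 cells (1 × 10^6) grown 24 h, exposed to test compound in medium 24 h, then harvested by centrifugation. Fixed at 4 °C overnight and washed twice with cold PBS. Stained 15 min in the dark with 0.05 mg/ml PI plus 0.05 mg/ml RNaseA in sheath fluid. DNA content measured by flow cytometry to give percentage of cells in each cycle phase.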

Data set [8] can be described thus: Fluorescence quantum yield. The class given is physicochemical. The following applies: relative to quinine sulfate; 0.1% DMSO buffer solution, pH 7.2. An outline of the steps:
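Relative emission quantum yield against quinine sulfate in H2SO4 (excitation 350 nm, emission 452 nm, ΦR 0.50). Calculated from integrated emission peak area, absorbance at λmax and refractive indices of sample and reference solvents.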

Data set [9] in a line: Solubility. The class given is physicochemical.
Data set [10] is described as follows: Molar conductivity measurement. The format is physicochemical. Conditions: for molar conductance ^M in 10% DMSO: 10% aqueous DMSO; for molar conductance ^M in DMSO: pure DMSO. The essentials: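 Conductivity of test compound at 3 × 10^-5 M in DMSO and in aqueous DMSO, measured with a conductivity meter of cell constant 1.0 cm^-1.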
Data set [11] relates to Ct-DNA. Briefly: Ct-DNA binding by UV absorption titration. On the set-up: species or system calf. Conditions: on titration with Ct-DNA, Tris-HCl/NaCl buffer. The essentials:
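UV absorbance titration: Ct-DNA (purity checked by OD 260/280) added stepwise from stock to test compound held fixed at 20 μM in 5 mM Tris-HCl/50 mM NaCl. Intrinsic binding constant Kb from slope/intercept of linear fit. Hypochromicity %H = (A0 − AF)/A0 × 100, AF taken when absorbance stops changing.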

The test system of data set [12] is Ct-DNA. Briefly: Ethidium bromide displacement. The format is binding, calf. The following applies: for KSV, Stern–Volmer quenching constant: EtBr–Ct-DNA adduct. An outline of the steps: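 EtBr–Ct-DNA adduct (EtBr 8 μM) titrated with test compound at 5–60 μM; drop in EtBr emission followed. KSV from linear Stern–Volmer fit of I0/I vs [complex]. Kapp from the concentration giving 50% quenching: Kapp × [compound]50 = KEtBr × [EtBr], with KEtBr 1.0 × 10^7 M^-1.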

Data set [13] concerns the target BSA (Bos taurus, UniProt P02769). As to the kind of experiment: BSA binding, tryptophan emission quenching. The following applies: for KBSA, Stern–Volmer quenching constant: BSA fluorescence at 340 nm; for K, binding constant with BSA / n, number of binding sites: Scatchard plot; for kq, quenching rate constant: from KBSA and τ0 = 1 × 10^–8 s. On the set-up: species or system bovine. An outline of the steps:
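BSA prepared at 2 × 10^-6 M in Tris-HCl/NaCl buffer and titrated with increasing amounts of aqueous test compound. Mixed gently 5 min after each addition; tryptophan emission read at 340 nm with excitation at 295 nm. KBSA from Stern–Volmer plot of I0/I vs [complex]; kq = KBSA/τ0 with τ0 1 × 10^-8. K and n from log((I0−I)/I) vs log[Q].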

Data set [14] can be described thus: Lipophilicity, n-octanol/water partition coefficient by shake-flask method. The class given is physicochemical. Conditions: UV detection. An outline of the steps: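 Shake-flask partition: test compound dissolved in octanol/water and shaken 24 h. Phases separated by settling over 30 min or centrifuging 5000 rpm for 20 min, collected without cross-contamination. Compound in each phase quantified by UV-vis at room temperature. log Po/w = log([octanol]/[aqueous]); mean of three independent experiments.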

Chain of BSA (P02769 25-607): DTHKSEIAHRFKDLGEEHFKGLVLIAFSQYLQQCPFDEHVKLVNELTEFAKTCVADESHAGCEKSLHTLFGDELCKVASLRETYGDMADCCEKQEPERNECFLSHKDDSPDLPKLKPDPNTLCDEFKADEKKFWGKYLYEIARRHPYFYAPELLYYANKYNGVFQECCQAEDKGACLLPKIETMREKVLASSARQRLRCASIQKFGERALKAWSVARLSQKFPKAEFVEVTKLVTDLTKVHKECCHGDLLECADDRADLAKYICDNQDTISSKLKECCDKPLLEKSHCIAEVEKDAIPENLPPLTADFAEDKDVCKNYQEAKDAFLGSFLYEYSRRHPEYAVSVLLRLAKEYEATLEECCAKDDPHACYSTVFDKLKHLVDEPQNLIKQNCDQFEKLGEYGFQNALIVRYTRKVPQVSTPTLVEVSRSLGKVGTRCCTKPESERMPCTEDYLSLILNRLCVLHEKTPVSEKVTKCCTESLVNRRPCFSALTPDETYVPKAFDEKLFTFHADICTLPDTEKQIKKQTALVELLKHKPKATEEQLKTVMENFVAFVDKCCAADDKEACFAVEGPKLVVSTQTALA

In the case of `CC[n+]1c(-c2ccccc2)c2cc(N)ccc2c2ccc(N)cc21` [EtBr, Ethidium bromide], the “KEtBr, binding constant of EtBr to DNA” value in data set [1] was 1.0 × 10^7 M^–1.
In general, IC50 refers to the midpoint of a concentration-inhibition curve. Regarding `N.N.[Cl][Pt][Cl]` [cisplatin, cis-diamminedichloroplatinum(II), reference compound], the IC50 in data set [2] came out at 16.4 ± 0.16 µM; in data set [3] it was 20.1 ± 1.6 µM; in [4], 16.9 ± 2.1 µM; in [5] it was 34.8 µM. In data set [6], this molecule gave an early apoptosis of 12.00%. The same molecule displayed a late apoptosis in data set [6] of 32.04%. For the same molecule, in data set [6], the necrotic cells is given as 3.12%.
In data set [7], `COc1cc2c(c(OC)c1OC)-c1ccc(OC)c(=O)cc1[C@@H](NC(C)=O)CC2` [colchicine] displayed a G0/G1 phase cells of 54.11%, a G2/M phase cells of 34.60%, a S phase cells of 8.30% and a sub-G0 phase cells of 0.64%.
With “[(η^5-Cp*)Ir^IIICl(K^2-N,N-2(2-(4-(4-(Pyridin-2-yl)-1H-1,2,3-triazol-1-yl)butoxy)phenyl)benzo[d]thiazole)]Cl [Complex 7b]”, the “quantum yield (ϕf)” value in [8] was found to be 0.0004. Further, the “solubility in water / aqueous medium” value in data set [9] is reported as “very good solubility in aqueous medium”. In [10], the “molar conductance ^M in 10% DMSO” value is 26 S cm^2 mol^–1 and the “molar conductance ^M in DMSO” value was determined as 5 S cm^2 mol^–1. Moreover, the “Δε, change in molar absorptivity” value in data set [11] was 46.66%. Moreover, in data set [12] (50% quenching, [EtBr] = 8 μM, [DNA] = 120 μM), the “Kapp, apparent DNA-binding constant” value was 0.14 × 10^7 M^–1. Besides, the “KSV, Stern–Volmer quenching constant” value in data set [12] is 4 × 10^3 M^–1. In [13], the “KBSA, Stern–Volmer quenching constant” value is reported as 0.201 × 10^6 M^–1; the “K, binding constant with BSA” value is given as 0.057 × 10^6 M^–1; the “n, number of binding sites” value is recorded as 1.33; the “kq, quenching rate constant” value was 2.01 × 10^13 M^–1 s^–1. In [2], the “selectivity factor HeLa” value is given as 6.31 and the IC50 worked out at 15.8 ± 0.7 µM. Further, in data set [3], the “selectivity factor MCF-7” value was determined as 2.45 and the IC50 came out at 40.9 ± 1.8 µM. Further, in [4], the “selectivity factor U87MG” value is 1 and the IC50 was above 100 µM. Also, in data set [5], the 50% inhibitory concentration (IC50) was above 100 µM.
As to “[Re^I(CO)3Cl(K^2-N,N-2-(2-(4-(4-(Pyridin-2-yl)-1H-1,2,3-triazol-1-yl)butoxy)phenyl)benzo[d]thiazole)] [Complex 7c]”, the “quantum yield (ϕf)” value in [8] is recorded as 0.0140. In addition, in data set [14], the “log Po/w (n-octanol/water partition coefficient)” value amounted to 0.3180. The “solubility in water / aqueous medium” value in data set [9] is recorded as “poor solubility in water”. For the same molecule, in data set [10], the “molar conductance ^M in 10% DMSO” value worked out at 22 S cm^2 mol^–1 and the “molar conductance ^M in DMSO” value is given as 9 S cm^2 mol^–1. For the same molecule, in data set [11], the “Δε, change in molar absorptivity” value is 27.12%. Further, the “KSV, Stern–Volmer quenching constant” value in [12] is recorded as 8.2 × 10^3 M^–1. Moreover, in [13], the “KBSA, Stern–Volmer quenching constant” value was 0.296 × 10^6 M^–1; the “K, binding constant with BSA” value was 0.087 × 10^6 M^–1; the “n, number of binding sites” value is 1.21; the “kq, quenching rate constant” value was 2.9 × 10^13 M^–1 s^–1. In data set [2], the “selectivity factor HeLa” value is listed as 5.15 and the IC50 was 19.4 ± 0.19 µM. Moreover, in [3], the “selectivity factor MCF-7” value is given as 2.44 and the 50% inhibitory concentration (IC50) came to 40.9 ± 1.4 µM. In addition, in data set [4], the “selectivity factor U87MG” value is on record as 1.31 and the IC50 amounted to 76 ± 3.5 µM. The 50% inhibitory concentration (IC50) in data set [5] was above 100 µM.
